Our source for the IC50 values is ChEMBL document CHEMBL1154848, “Cytotoxic 3,4-seco-cycloartane triterpenes from the exudate of Gardenia tubifera” (J Nat Prod, 2010).

One assay concerns HepG2. Nature of the assay: Cytotoxicity against human HepG2 cells after 3 days by MTT assay. It counts as functional, cell-based. Conditions: HepG2, 72 h. Put shortly:
(§1)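 Cells grown in RPMI-1640 with 25 mM HEPES, 0.25% (w/v) sodium bicarbonate, 5% (v/v) FBS and 100 µg/mL kanamycin. Freshly trypsinized cells were seeded at 5000 per well and given compound from DMSO-diluted stock. After three days, attached cells were MTT-stained, bound dye was solubilized and absorbance read at 540 nm. IC50 = 50% growth inhibition, averaged over at least six independent determinations.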

Assay [1] in a line: Cytotoxicity against human ChaGo cells after 3 days by MTT assay. Format: functional, cell-based. Conditions: 72 h. Put shortly:
as §1
In general terms: Tetrazolium dyes change colour on reduction, which living cells bring about.

The test system of a further assay is BT-474. In words: Cytotoxicity against human BT474 cells after 3 days by MTT assay. Format: functional, cell-based. Conditions: BT-474, 72 h. Put shortly: as §1
In a further assay the test system is SW-620. In words: Cytotoxicity against human SW620 cells after 3 days by MTT assay. Format: functional, cell-based. The following applies: SW-620, 72 h. Put shortly: as §1
A short description of assay [2]: Cytotoxicity against human KATO III cells after 3 days by MTT assay. Format: functional, cell-based, KATO III cell. The following applies: 72 h. Put shortly:
as §1

Values after ≈ are worked out from the molar mass of the structure shown.

For the compound `C=C(CO)[C@@H]1CC[C@@H]2[C@]3(CC[C@]4(C)[C@@H]([C@H](C)CC=CC(C)(C)O)CC[C@@]24C)C[C@]13CCC(=O)O`, the IC50 (with HepG2; in assay [1]; in the assay with BT-474; in the assay with SW-620; in assay [2]) was greater than 5 µg/mL in each case.

Take `C=C1C(=O)O[C@@H]2C[C@@H]3[C@]4(CC[C@]5(C)[C@@H]([C@H](C)Cc6cc(C)co6)CC[C@@]35C)C[C@]4(CCC(=O)O)[C@H]12` [GARDENOIN A]: the IC50 (as a rule, the concentration at which inhibition is half-maximal) with HepG2 was 4.5 µg/mL (≈ 9.36 µM); in assay [1], 1.6 µg/mL (≈ 3.33 µM); in the assay on BT-474, greater than 5 µg/mL; in the assay with SW-620, greater than 5 µg/mL; in assay [2] it was greater than 5 µg/mL.

With `C=C1C(=O)O[C@@H]2[C@H](O)[C@@H]3[C@]4(CC[C@]5(C)[C@@H]([C@H](C)Cc6cc(C)co6)CC[C@@]35C)C[C@]4(CCC(=O)OC)[C@H]12` [GARDENOIN C], the IC50 in the assay on HepG2 is 2.8 µg/mL (≈ 5.48 µM); in assay [1] it was 4.4 µg/mL (≈ 8.62 µM); in the assay on BT-474 it was greater than 5 µg/mL; in the assay on SW-620 it was 2.5 µg/mL (≈ 4.9 µM); in assay [2] it was greater than 5 µg/mL.

Take `C=C1C(=O)O[C@@H]2C[C@@H]3[C@]4(CC[C@]5(C)[C@@H]([C@H](C)Cc6cc(C)co6)CC[C@@]35C)C[C@]4(CCC(=O)OC)[C@H]12` [GARDENOIN B]: the concentration for half-maximal inhibition (IC50) (in the assay with HepG2; in assay [1]; in the assay with BT-474; with SW-620; in assay [2]) was greater than 5 µg/mL throughout.
